Measurements collected from several papers.
Lines come from different studies, so protocols differ.
Cell line: HepG2
Read-out: cell growth or viability

COC1=CC(c2ccc[nH]2)=NC1=Cc1ccc(CCCCCCCCCCCO)[nH]1 gave an IC50 of 11.4 µM.
CNc1cccc2cc(C(=O)NCCc3cccc(C(=O)O)c3)c(=O)[nH]c12 has a cell death of 15% (CCK-8; 50 µM, 48 h).
The viability of COc1ccc2c(c1)c1c(n2CO)CN2CCc3cc(OC)c(OCC(F)(F)F)cc3C2C1 (stereo not drawn) is reported as 96.6% (10 µM, 24 h).
COc1ccc(CCN2CCC(Nc3nc4ccccc4n3Cc3ccc(F)cc3)CC2)cc1 gave a viability of 113% (resazurin; 1 µM, 24 h).
The viability of CC(C)(C)CC(C)(C)Nc1c(-c2ccccc2)nc2ncccn12 is reported as 67.4% (MTT; 25 µM, 48 h).
COC1=CC(c2ccco2)=NC1=Cc1ccc(CCCCCCCCCC(C)O)[nH]1 (stereo not drawn) gave an IC50 of over 100 µM.
COc1cc2[nH]c(C)c(-c3ccc(Oc4ccc(OC(F)(F)F)c(F)c4)cc3)c(=O)c2cc1Cl has an IC50 of over 10 µM (resazurin).
For CC(=O)O[C@@H]1c2c(ccc3ccc(=O)oc23)OC(C)(C)[C@@H]1OC(=O)C1(C)OC1C (stereo partly drawn), the IC50 was 20.7 µM (WST-1).
The viability of COc1ccc2c(c1)c1c(n2CO)CN2CCc3cc(OCc4ccccc4)c(OC)cc3C2C1 (stereo not drawn) is reported as 111% (10 µM, 24 h).
For CC(=O)OC1c2c(ccc3ccc(=O)oc23)OC(C)(C)C1OC(=O)C(C)(O)C(C)O (stereo not drawn), the IC50 was 24.4 µM (WST-1).
COc1ccc2c(c1)c1c(n2CO)CN2CCc3cc(OC)c(OCc4ccc(F)cc4)cc3C2C1 (stereo not drawn) has a viability of 104% (20 µM, 24 h).
The IC50 of COC1=CC(c2ccc[nH]2)=NC1=Cc1ccc(CCCCCCCCCCO)[nH]1 is reported as 11.4 µM.
With COc1cc2[nH]c(C)c(-c3ccc(Oc4ccc(F)cc4)cc3)c(=O)c2cc1Cl the IC50 was over 10 µM (resazurin).
COC1=CC(c2ccc[nH]2)=NC1=Cc1ccc(CCCCCCCCCCCCO)[nH]1 has an IC50 of 6.18 µM.
The viability of CC(C)(C)CC(C)(C)Nc1c(-c2cccnc2)nc2ncccn12 is reported as 92.5% (MTT; 25 µM, 48 h).
The viability of COc1ccc2cc3[n+](cc2c1OC)CCc1cc2c(cc1-3)OCO2 is reported as 102% (10 µM, 24 h).
COc1cc2[nH]c(C)c(-c3ccc(Oc4ccc(F)c(OC(F)(F)F)c4)cc3)c(=O)c2cc1Cl gave an IC50 of over 10 µM (resazurin).
CNc1cccc2cc(C(=O)NCc3ccc(C(=O)O)cc3)c(=O)[nH]c12 has a cell death of 6.1% (CCK-8; 10 µM, 48 h).
COc1cc2c(cc1OCc1ccccc1F)C1Cc3c(n(CO)c4ccccc34)CN1CC2 (stereo not drawn) has a viability of 109% (10 µM, 24 h).
With CCCCCCn1c(-c2cccc(Cl)c2)n[nH]c1=S the viability was 87% (resazurin; 1 µM, 24 h).
Cc1[nH]c2ccc(Cl)cc2c(=O)c1-c1ccc(Oc2ccc(OC(F)(F)F)cc2)nc1 gave an IC50 of over 10 µM (resazurin).
COc1cccc2c1C(=O)c1c(O)c3c(c(O)c1C2=O)C[C@@](O)(C(=O)CO)C[C@@H]3O[C@H]1C[C@H](N)[C@H](O)[C@H](C)O1 has a viability of 31.4% (MTT; 25 µM, 48 h).
With Cc1[nH]c2ccccc2c(=O)c1-c1ccc(Oc2ccc(OC(F)(F)F)cc2)nc1 the IC50 was over 10 µM (resazurin).
The CC50 of CCCCCCCCCCCCCCCCOP(=O)([O-])OCC[N+](C)(C)C is reported as over 20 µM (MTS; 24 h).
